Bioassay records (PubChem)
Exocytosis inh – lytic granule exocytosis inhibition | TALL-104 LAMP-1 surface exposure, flow cytometry; cells stimulated with thapsigargin and PMA | hit rate 0.66% among 360,000 | inhibition, % at 10 µM;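 active means inhibition above about 55%, limit read from the data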
FGF22 binding – binders of recombinant human FGF22 by thermal shift | SYPRO orange fluorescence; percent of sucrose octasulfate shift, DMSO zero | Q9HCT0 | activity (Tm shift, normalised), % at 9.99 µM | hit rate 1.5% among 340,000;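 active means mean Tm shift, scaled 0 neutral to 100 positive control, at about 1.3% or above, every replicate too, limit read from the data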
DAGLB inhibitor – diacylglycerol lipase beta (human) inhibition; HEK293T DAGLB membrane lysate, EnzChek fluorogenic substrate; inhibition, % at 5.17 µM; hit rate 0.059% among 340,000; in the data active means inhibition above about 34%
Target sequence (Q8NCG7 whole entry, looked up): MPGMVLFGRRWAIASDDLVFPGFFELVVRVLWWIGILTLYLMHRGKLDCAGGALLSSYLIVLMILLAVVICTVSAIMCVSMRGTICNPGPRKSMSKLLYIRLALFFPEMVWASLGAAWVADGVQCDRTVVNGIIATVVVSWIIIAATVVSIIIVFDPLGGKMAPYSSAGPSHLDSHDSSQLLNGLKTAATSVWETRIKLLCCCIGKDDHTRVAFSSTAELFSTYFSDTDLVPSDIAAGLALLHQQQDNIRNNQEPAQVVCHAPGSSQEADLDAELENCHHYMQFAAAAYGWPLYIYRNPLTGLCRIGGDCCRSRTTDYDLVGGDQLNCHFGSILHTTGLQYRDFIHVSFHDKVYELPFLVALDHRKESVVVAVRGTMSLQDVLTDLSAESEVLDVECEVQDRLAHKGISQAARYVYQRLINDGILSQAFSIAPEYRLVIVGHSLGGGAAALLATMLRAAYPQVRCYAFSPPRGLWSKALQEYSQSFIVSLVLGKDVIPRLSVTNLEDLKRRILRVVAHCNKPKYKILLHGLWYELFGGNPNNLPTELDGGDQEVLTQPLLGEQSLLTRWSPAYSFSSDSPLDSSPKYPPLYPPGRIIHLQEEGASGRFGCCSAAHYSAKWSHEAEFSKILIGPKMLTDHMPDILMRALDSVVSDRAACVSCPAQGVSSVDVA
ABCB6 inh 2 – blocks the human ABCB6 transporter | fluorescence ratio to DMSO, % at 10 µM | AID 602162 | hit rate 0.19% among 360,000 | K562-ABCB6 porphyrin accumulation, flow cytometry, 1 h; stronger effect = lower value;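 active means fluorescence ratio to DMSO below 75%, the collection mean minus 3 SD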;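 further: signal is porphyrin accumulated inside mitochondria; lower ratio means ABCB6 inhibition with less porphyrin fluorescence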
MT1-MMP act inh – blocks activation of human MT1-MMP. AID 651647. P50281. HT1080 RFP-PRO-GFP cells, GFP/RFP ratio fluorescence, overnight; percent of plate control window, DMSO zero. hit rate 0.061% among 360,000. GFP/RFP ratio change, % at 20 µM;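 active means GFP/RFP ratio change of at least 30% with cell ATP level not reduced by more than half and red fluorescence within 50% of control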
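Material: RFP-PRO-GFP reporter HT1080 cells. Dosing: single-point 20 µM compound, 1% DMSO. Controls: DMSO and RFP-L50D-GFP cell wells. Timing: cells overnight before dosing, compound overnight, 37 °C, 5% CO2. Measure: GFP/RFP fluorescence ratio.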
VLA-4 inh – inhibition in a human VLA-4 binding assay. P13612. VLA-4 expressing cells, ligand binding flow cytometry. inhibition, % (about 7 µM as worked out from the volumes in the protocol). hit rate 0.2% among 330,000; in the data active means inhibition above about 50%
Large screens that a line does not name were inactive; ! = not active in a repeat. The list is not random: actives were taken first. Their share in the collection is about 2%.

O=C(COC(=O)c1cccnc1Cl)c1ccccc1	none
COC(=O)c1c(NC(=O)CSc2ccccc2N)sc(C)c1C	FGF22 binding 43
Cc1noc(C)c1NC(=O)N(C)C[C@H]1Oc2c(NC(=O)CCCCCC(=O)Nc3ccccc3N)cccc2C(=O)N([C@@H](C)CO)C[C@H]1C	none (no result: Exocytosis inh, DAGLB inhibitor, ABCB6 inh 2, MT1-MMP act inh, VLA-4 inh)
Cc1ccc(S(=O)(=O)N(C)CCN(C)S(=O)(=O)c2ccc(C)cc2)cc1	FGF22 binding 43 (no result: VLA-4 inh)
CC(=O)c1ccc(N2CCN(C(=S)Nc3ccc(Oc4ccccc4)cc3)CC2)cc1	FGF22 binding 16
CO[C@@H]1CN(C)C(=O)c2ccc(NC(=O)c3ccc4c(c3)OCO4)cc2OC[C@H](C)N(CC2CC2)C[C@H]1C	none (no result: Exocytosis inh, DAGLB inhibitor, ABCB6 inh 2, MT1-MMP act inh, VLA-4 inh)
CCOC(=O)CC1C(=O)NCCN1Cc1cccs1 (centres undefined)	FGF22 binding 43.2
C[C@H]1CCCCO[C@@H](CN(C)C)[C@@H](C)CN([C@@H](C)CO)C(=O)c2cc(NC(=O)CCCN(C)C)ccc2O1	none (no result: Exocytosis inh, DAGLB inhibitor, ABCB6 inh 2, MT1-MMP act inh, VLA-4 inh)
Cn1cnc(S(=O)(=O)N2C[C@@H](O)COC[C@@H]3O[C@@H](CC(=O)NC4Cc5ccccc5C4)CC[C@H]32)c1	none (no result: Exocytosis inh, DAGLB inhibitor, ABCB6 inh 2, MT1-MMP act inh, VLA-4 inh)
CCNC(=O)C[C@H]1CC[C@@H]2[C@H](COC[C@H](O)CN2Cc2ccncc2)O1	none (no result: Exocytosis inh, DAGLB inhibitor, ABCB6 inh 2, MT1-MMP act inh, VLA-4 inh)
COc1ccc(S(=O)(=O)N(C)CC(=O)Nc2ccc(C)cc2)cc1OC	FGF22 binding 43
CC(=O)N1CCN(CC(=O)Nc2ccc3c(c2)CCC3)CC1	FGF22 binding 44
CC(C)CNC(=O)CSc1nnc2ccccn12	FGF22 binding 43.1
O=C1/C(=C/c2ccc(N3CCOCC3)o2)SC(=Nc2ccccc2)N1CCc1c[nH]c2ccccc12	Exocytosis inh 75.2 (no result: FGF22 binding)
COc1ccc(CN2CCN(C(=O)c3ccccc3C(=O)c3ccccc3)CC2)cc1F	FGF22 binding 44.0 (no result: VLA-4 inh)
Cc1noc(C)c1NC(=O)Nc1ccc2c(c1)C(=O)N([C@H](C)CO)C[C@@H](C)[C@@H](CN(C)Cc1ccc(C(F)(F)F)cc1)OCCCC[C@@H](C)O2	none (no result: Exocytosis inh, DAGLB inhibitor, ABCB6 inh 2, MT1-MMP act inh, VLA-4 inh)
O=C(O)c1ccc(N/N=C/c2ccc(-c3ccccc3)cc2)cc1	none (no result: VLA-4 inh)
O=C(N[C@H]1CC[C@H](CC(=O)N2CCCCC2)O[C@H]1CO)c1ccc2c(c1)OCO2	none (no result: Exocytosis inh, DAGLB inhibitor, ABCB6 inh 2, MT1-MMP act inh, VLA-4 inh)
CC(C)=CCN(C(=O)C#Cc1ccccc1)[C@H](CO)c1ccccc1	none (no result: Exocytosis inh, DAGLB inhibitor, ABCB6 inh 2, MT1-MMP act inh, VLA-4 inh)
CN(C)C(=O)c1ccc(-c2ccc3c(c2)[C@H]2[C@H](CCN2C(=O)C2CCC2)[C@@H](CO)N3C)cc1	none (no result: Exocytosis inh, DAGLB inhibitor, ABCB6 inh 2, MT1-MMP act inh, VLA-4 inh)
CS(=O)(=O)N1CCN(c2ccc(NC(=O)COc3ccccc3)cc2)CC1	none (no result: DAGLB inhibitor)
NCC1C2CCC(O2)C1CO (centres undefined)	FGF22 binding 45 (no result: VLA-4 inh)
Cc1ccc(S(=O)(=O)Nc2ccc3c(c2)C(=O)N([C@H](C)CO)C[C@H](C)[C@@H](CN(C)S(=O)(=O)c2ccc(Cl)cc2)OCCCC[C@H](C)O3)cc1	FGF22 binding 30.6 (no result: Exocytosis inh, DAGLB inhibitor, ABCB6 inh 2, MT1-MMP act inh, VLA-4 inh)
COc1cccc(C2=CC(=O)CCC2)c1	none (no result: FGF22 binding)
CCC(=O)N/C=C/n1cnc2cc(C(F)(F)F)ccc21	none (no result: FGF22 binding)
CC(C)CCNC(=O)NC(=O)CSc1nnc2ccccn12	none (no result: FGF22 binding)
N/C(=N\N=Cc1ccc2c(c1)OCO2)NN=Cc1ccc2c(c1)OCO2	none (no result: VLA-4 inh)
Cc1ccc(C(=O)N2CCN(C(=O)c3ccc(C)cc3)C2)cc1	FGF22 binding 43
C[C@@H]1CN([C@@H](C)CO)C(=O)Cc2cc(NC(=O)Nc3ccc(F)cc3)ccc2O[C@@H]1CN(C)Cc1ccc(Oc2ccccc2)cc1	none (no result: Exocytosis inh, DAGLB inhibitor, ABCB6 inh 2, MT1-MMP act inh, VLA-4 inh)
CN(CC(=O)Nc1ccc(F)cc1)C(=O)CSc1nc2ncc(Cl)cc2[nH]1	FGF22 binding 43
CC1C/C(=N/Nc2nc3ccccc3[nH]2)CC(C)(C)C1 (centres undefined)	FGF22 binding 43
C[C@H](CO)N1C[C@H](C)[C@@H](CN(C)C)Oc2cc(C#Cc3cccnc3)ccc2S1(=O)=O	none (no result: Exocytosis inh, DAGLB inhibitor, ABCB6 inh 2, MT1-MMP act inh, VLA-4 inh)
O=C(C[C@@H]1CC[C@@H](NC(=O)c2cnccn2)[C@H](CO)O1)NCc1ccccc1F	none (no result: Exocytosis inh, DAGLB inhibitor, ABCB6 inh 2, MT1-MMP act inh, VLA-4 inh)
CCNC(=O)C[C@H]1CC[C@@H]2[C@H](COC[C@H](O)CN2C(=O)Nc2ccc(Cl)c(Cl)c2)O1	none (no result: Exocytosis inh, DAGLB inhibitor, ABCB6 inh 2, MT1-MMP act inh, VLA-4 inh)
O=c1c(Cc2ccc(F)cc2)c(O)ccn1CCc1cnc[nH]1	FGF22 binding 43
C[C@H](NC(=O)c1ccccc1)C(=O)Nc1nc(-c2ccccn2)cs1	FGF22 binding 43
COc1cccc(C(=O)Nc2ccc3c(c2)C(=O)N(C)[C@@H]2CC[C@@H](CC(=O)NCCCN4CCOCC4)O[C@H]2CO3)c1	none (no result: Exocytosis inh, DAGLB inhibitor, ABCB6 inh 2, MT1-MMP act inh, VLA-4 inh)
Cc1cc(C(F)(F)F)nc(SCCN2CCOCC2)c1C#N	FGF22 binding 43
COc1ccc2cc(C#N)c(Nc3cccc(F)c3)nc2c1	FGF22 binding 43.6
CCN(CC)CCNC(=O)c1ccc(Sc2ccc(Cl)cc2)c(NC(C)=O)c1	FGF22 binding 45.4
O=C(C1CCCC1)N1C[C@@H]2[C@H](c3ccccc31)[C@H](CO)N2C(=O)c1ccccc1	none (no result: Exocytosis inh, DAGLB inhibitor, ABCB6 inh 2, MT1-MMP act inh, VLA-4 inh)
COc1ccc(S(=O)(=O)Nc2ccc3c(c2)C(=O)N([C@@H](C)CO)C[C@@H](C)[C@H](CN(C)Cc2ccc4c(c2)OCO4)OCCCC[C@H](C)O3)cc1	FGF22 binding 1.3 (no result: Exocytosis inh, DAGLB inhibitor, ABCB6 inh 2, MT1-MMP act inh, VLA-4 inh)
C[C@H]1CN([C@@H](C)CO)C(=O)c2cc(NC(=O)Nc3cccc4ccccc34)ccc2O[C@@H]1CN(C)Cc1ccc(C(=O)Nc2ccccc2N)cc1	none (no result: Exocytosis inh, DAGLB inhibitor, ABCB6 inh 2, MT1-MMP act inh, VLA-4 inh)
C[C@@H]1CCCCO[C@H](CN(C)C(=O)CCCN(C)C)[C@@H](C)CN([C@H](C)CO)C(=O)c2cc(NC(=O)CCC(F)(F)F)ccc2O1	FGF22 binding 1.5 (no result: Exocytosis inh, DAGLB inhibitor, ABCB6 inh 2, MT1-MMP act inh, VLA-4 inh)
O=C(NCc1ccc(Cl)cc1)c1cc([N+](=O)[O-])ccc1Cl	FGF22 binding 43
O=C(OCN1C(=O)c2ccccc2C1=O)C1CCCCC1	none (no result: FGF22 binding)
Cc1nn(C)c(Cl)c1/C=C/C(=O)O	none (no result: DAGLB inhibitor)
C#CCNC(=O)C1=C[C@@H](c2ccccc2)C[C@@H](OCCCCO)O1	FGF22 binding 1.7!
CCOC(=O)C1=C(C)N(C)C(=O)NC1c1cc2c(cc1[N+](=O)[O-])OCO2 (centres undefined)	FGF22 binding 43.6
COCC(=O)N1[C@H](CO)[C@H]2c3ccccc3N(C(=O)c3cccc(OC)c3)C[C@H]21	none (no result: Exocytosis inh, DAGLB inhibitor, ABCB6 inh 2, MT1-MMP act inh, VLA-4 inh)
Cc1cccc(NC(=O)CN(C)S(=O)(=O)c2cnc[nH]2)c1C	none (no result: VLA-4 inh)
COc1ccc(CN2CCN(CCc3ccccc3)C(CCO)C2)cc1Cn1cncn1 (centres undefined)	FGF22 binding 43.9
CCCC(=O)NC(=S)Nc1cccc(-c2nc3ncccc3o2)c1	FGF22 binding 43.3
O=C(O)c1ccccc1N/N=C/c1cc(Br)cc(Br)c1O	FGF22 binding 44
CCOC(=O)c1c(C)n(C)c2ccc(OCC(O)CN3C(=O)c4ccccc4S3(=O)=O)cc12 (centres undefined)	ABCB6 inh 2 35.0 (no result: FGF22 binding)
